# Source: PubChem (The Scripps Research Institute Molecular Screening Center)
# HSP90 refold inh: HSP90 inhibitors, primary screen, cell lysate, luminescence; Rabbit reticulocyte lysate, luciferase refolding luminescence, 3 h; inhibition, % at 5.6 µM; 0.91% of 290,000 active; AID 1789, 2009;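 active = inhibition above the screen-wide mean plus 3 SD, computed separately per campaign, cut at about 16% in these data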;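 note: 0% = DMSO wells and 100% = 60 µM geldanamycin wells; inhibitors lower the luminescence because luciferase stays unfolded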
# STAT3 inh-1: IL-6 driven STAT3 reporter inhibitors, primary screen, U3A cells, luciferase, luminescence, MLSCN library; 0.89% of 190,000 active; IL-6 STAT3-luciferase reporter; host cell line lacks STAT1; inhibition, % at 5.5 µM; AID 862, 2007;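 active = inhibition above the mean inhibition across all screened compounds plus 3 SD, cut at about 44% in these data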;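 note: 0% = DMSO only wells and 100% = 100 µM nifuroxazide control wells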
# STAT1 blocker: STAT1 signaling inhibitors, primary screen, cell-based, HTS, luciferase reporter. NIH 3T3 STAT1-luciferase reporter, IFN-gamma, luminescence. inhibition, % at 5.5 µM. 0.35% of 200,000 active;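 active = inhibition above a set limit, the mean inhibition across all tested compounds plus 3 SD, cut at about 34% in these data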;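 note: 0% = IFN-gamma with DMSO and 100% = IFN-gamma with 300 µM nifuroxazide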
# STAT3 act-1: IL-6 driven STAT3 reporter potentiators, primary screen, U3A cells, luciferase, luminescence, MLSCN library. activation (% of control), % at 5.6 µM. IL-6 STAT3-luciferase reporter; 100% = signal with IL-6 EC80 alone. 0.91% of 190,000 active;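 active = activation above the screen-wide mean of compound activation plus 3 SD, cut at about 130% in these data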;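 note: 0% = background luminescence of wells with medium and substrate only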
#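 Test system: STAT3-luciferase reporter U3A cells; Detection: reporter luminescence signal; Times: 1 h compound pre-exposure, 6 h IL-6 stimulation, 37 °C; Benchmarks: IL-6-only high control; Also added: IL-6 stimulus at 33 ng/mL final.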
# STAT3 inh-2: STAT3 reporter inhibitors, retest of hits, confirmation, U3A cells, luciferase, luminescence; AID 1265, 2008; inhibition, % at 5.7 µM; shares compounds with STAT3 inh-1; IL-6 STAT3 luciferase reporter; cell line lacks STAT1; 45% of 1,200 active;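 active = inhibition above the hit cutoff computed for the primary STAT3 screen, cut at about 44% in these data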;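 note: 0% = IL-6 plus DMSO and 100% = IL-6 plus nifuroxazide control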
# NFkB inh STAT3ct: NF-kB reporter inhibitors in human cells, confirmation, counter-screen for STAT3 inhibitor project, cell-based, HEK293T, luciferase, TNF-alpha stimulus. shares compounds with STAT3 inh-1. TNF-alpha induced. inhibition, % at 5.7 µM. 36% of 1,200 active;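 active = inhibition above the mean of solvent-only control wells plus 3 SD, cutoff set per campaign, cut at about 13% in these data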;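 note: 0% = TNF-alpha with DMSO and 100% = TNF-alpha with MG high control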
# STAT1 inh STAT3c: STAT1 reporter inhibitors, IFN-gamma induced, confirmation, counter-screen for STAT3 inhibitor project, cell-based, NIH 3T3, luciferase luminescence. shares compounds with STAT3 inh-1. NIH 3T3 STAT1-luciferase reporter. inhibition, % at 5.7 µM. 27% of 1,200 active;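 active = inhibition above the mean plus 3 SD of solvent-only control wells, limit set per screening run, cut at about 16% in these data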;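 note: 0% = DMSO with IFN-gamma and 100% = nifuroxazide control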
# STAT3 act-2: STAT3 reporter potentiators, retest of hits, confirmation, U3A cells, luciferase, luminescence; shares compounds with STAT3 act-1; IL-6 potentiation; U3A cells lack STAT1; 100 means same as IL-6 alone; potentiation (% of control), % at 5.7 µM; 64% of 1,200 active; AID 1267, 2008;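 active = percent activation of the STAT3 luciferase reporter above a set limit taken from the earlier primary screen, cut at about 130% in these data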;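 note: 0% = background signal of medium plus substrate and 100% = median of IL-6 with DMSO wells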
# NFkB act 2: NF-kB reporter activators in human cells, counter-screen for STAT3 activator project; shares compounds with STAT3 act-1; NF-kappaB reporter activation; activation (% of control), % at 5.7 µM; 11% of 1,200 active; AID 1309, 2008; in the data active = activation above about 120%;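 note: reporter induced by TNF-alpha stimulation; 100% = median of stimulated DMSO wells and 0% = no signal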
# STAT1 act: STAT1 reporter activators, IFN-gamma induced, counter-screen for STAT3 activator project, cell-based, NIH 3T3, luciferase luminescence; shares compounds with STAT3 act-1; NIH 3T3 STAT1-luciferase reporter; activation (% of control), % at 5.7 µM; 13% of 1,200 active; AID 1318, 2008;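 active = activation above the solvent-only control well mean plus 3 SD, set per screening run, cut at about 120% in these data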;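 note: 100% = IFN-gamma with DMSO median signal so 100% means no change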
# HSP90 confirm: HSP90 inhibitors, confirmation, cell lysate, luminescence; shares compounds with HSP90 refold inh; rabbit reticulocyte lysate, luciferase refolding luminescence, 3 h; inhibition, % at 5.9 µM; 64% of 2,300 active; AID 1846, 2009; in the data active = inhibition above about 18%;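 note: 0% = vehicle wells and 100% = reference inhibitor wells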
# luciferase ctr: firefly luciferase inhibitors, HSP90 counter-screen, confirmation, artefact control for HSP90 inhibitor project, biochemical, luminescence, triplicate | inhibition, % at 5.9 µM | 48% of 2,300 active | purified native firefly luciferase | AID 1847, 2009 | shares compounds with HSP90 refold inh;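 active = inhibition above the mean inhibition of all tested sample wells plus 3 SD, cut at about 10% in these data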;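 note: 0% = DMSO with luciferase and 100% = wells lacking luciferase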
# Target sequence (P08659 whole entry, looked up): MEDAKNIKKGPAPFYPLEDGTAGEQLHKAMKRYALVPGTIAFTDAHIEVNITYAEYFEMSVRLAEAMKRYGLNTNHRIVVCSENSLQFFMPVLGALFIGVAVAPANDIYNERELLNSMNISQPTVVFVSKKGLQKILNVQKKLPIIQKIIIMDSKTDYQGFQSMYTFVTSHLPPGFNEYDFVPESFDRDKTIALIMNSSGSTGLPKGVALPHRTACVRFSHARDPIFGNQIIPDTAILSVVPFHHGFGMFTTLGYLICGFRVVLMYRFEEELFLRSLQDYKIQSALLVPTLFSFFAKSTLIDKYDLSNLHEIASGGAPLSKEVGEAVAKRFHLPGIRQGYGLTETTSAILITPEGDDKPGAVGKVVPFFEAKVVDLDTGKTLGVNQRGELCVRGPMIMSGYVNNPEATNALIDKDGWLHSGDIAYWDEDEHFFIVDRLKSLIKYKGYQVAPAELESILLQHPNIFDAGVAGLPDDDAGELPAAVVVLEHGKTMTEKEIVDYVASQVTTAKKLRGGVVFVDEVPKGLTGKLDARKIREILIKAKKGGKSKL
# Active calls of the source: *; / = no result given. Most compounds without a hit are left out; they make up all but 2% or so of the library.
SMILES,HSP90 refold inh,STAT3 inh-1,STAT1 blocker,STAT3 act-1,STAT3 act-2,NFkB act 2,STAT1 act,others
COC(=O)c1sc(S(=O)(=O)Nc2ccc3cn[nH]c3c2)c(C(=O)OC)c1C,0,-46,7,147*,147*,101,99,
Cc1nnc(SCc2nc3ccccc3s2)n1-c1ccccc1,4,-51,-15,147*,149*,113,134*,
Cc1cccc(C2c3[nH]c4ccccc4c3CCN2Cc2ccc(C)s2)n1 (configuration not stated),-2,-43,3,142*,124,99,91,
COc1cccc(C2=NOC(C(=O)Nc3c(C)n(C)n(-c4ccccc4)c3=O)C2)c1 (configuration not stated),-1,/,/,/,/,/,/,
COc1ccc(CNCC(C)NCc2ccc(OC)c(OC)c2)cc1OC (configuration not stated),-3,/,/,/,/,/,/,
COc1ccc(Cl)cc1NC(=O)c1[nH]nc(OC)c1[N+](=O)[O-],-1,-35,5,144*,140*,96,95,
O=C(Nc1ccc2c(c1)CCC2)c1cnc(Cl)c(Cl)c1,-3,-3,-37,108,/,/,/,
CCOc1ccc(-c2ccc(SCC)nn2)cc1,18*,72*,23,42,/,/,/,STAT3 inh-2=31;NFkB inh STAT3ct=1;STAT1 inh STAT3c=-83;HSP90 confirm=56*;luciferase ctr=39*
Cc1ccccc1OCCC(=O)Nc1cc(S(=O)(=O)N2CCOCC2)ccc1OC(C)C,2,/,/,/,/,/,/,
O=C(NS(=O)(=O)Oc1ccccc1F)OC[C@@H]1CCCN2CCCCC12 (some centres not stated),-2,/,/,/,/,/,/,
O=c1oc2c(O)cccc2cc1-c1nc2ccccc2[nH]1,11,/,/,/,/,/,/,
CCOc1ccccc1NC(=O)CSc1nc2cc(O)ccc2c(=O)n1-c1ccc(OC)c(OC)c1,4,/,/,/,/,/,/,
N#Cc1ccc(/C=C\c2nccc3c2[nH]c2ccccc23)cc1,-1,-62,-24,157*,141*,103,103,
CCOC(=O)c1cnn(-c2nc3c(C)cccc3s2)c1C,2,-62,2,152*,130,101,102,
Cc1ccc(NC(=O)CSc2nc(-c3ccco3)nc3cc(=O)[nH]n23)c(Cl)c1,-2,/,/,/,/,/,/,
CC(=O)Nc1c(Cl)n(C(C)=O)c2ccccc12,3,-91,10,175*,159*,103,94,
CSc1nc2ccc(S(=O)(=O)N3CCCCC3)cc2s1,1,4,10,102,/,/,/,
O=C(Nc1nncs1)c1cc(S(=O)(=O)N2CCOCC2)ccc1Cl,1,/,/,/,/,/,/,
Cc1ccc2nc(NC(=S)NC(=O)c3cccs3)sc2c1,7,-62,-23,163*,171*,126*,132*,
